From ChEMBL document CHEMBL1152649, “Synthesis, cytotoxicity and human telomerase inhibition activities of a series of 1,2-heteroannelated anthraquinones and anthra[1,2-d]imidazole-6,11-dione homologues” (2009)
The source made the active and inactive calls. No cut-off for these calls is given here.

Key:
[1] = Cytotoxicity against human H1299 cells at 10 uM after 48 hrs by MTT assay; type: functional; conditions: NCI-H1299, 48 h
Summary of the method: (§1)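 H1299 non-small cell lung cancer cells were grown in RPMI 1640 with 10% FBS, penicillin and streptomycin at 37 °C under 5% CO2. About 2 × 10³ cells per well were seeded and left 24 h. Compounds were dissolved fresh in DMSO, diluted into complete medium and applied for 48 h. MTT was then added for 4 h at 37 °C, followed by lysis buffer (20% SDS, 50% DMF) for 16 h, and absorbance was read at 550 nm.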

[2] = target: Telomerase reverse transcriptase (Homo sapiens) (UniProt O14746); test: Inhibition of TERT in human H1299 cells assessed as residual transcriptional activity at 100 uM after 24 hrs by SEAP reporter gene assay; values are per cent of control
Sequence of Telomerase reverse transcriptase (Homo sapiens) (O14746 whole entry): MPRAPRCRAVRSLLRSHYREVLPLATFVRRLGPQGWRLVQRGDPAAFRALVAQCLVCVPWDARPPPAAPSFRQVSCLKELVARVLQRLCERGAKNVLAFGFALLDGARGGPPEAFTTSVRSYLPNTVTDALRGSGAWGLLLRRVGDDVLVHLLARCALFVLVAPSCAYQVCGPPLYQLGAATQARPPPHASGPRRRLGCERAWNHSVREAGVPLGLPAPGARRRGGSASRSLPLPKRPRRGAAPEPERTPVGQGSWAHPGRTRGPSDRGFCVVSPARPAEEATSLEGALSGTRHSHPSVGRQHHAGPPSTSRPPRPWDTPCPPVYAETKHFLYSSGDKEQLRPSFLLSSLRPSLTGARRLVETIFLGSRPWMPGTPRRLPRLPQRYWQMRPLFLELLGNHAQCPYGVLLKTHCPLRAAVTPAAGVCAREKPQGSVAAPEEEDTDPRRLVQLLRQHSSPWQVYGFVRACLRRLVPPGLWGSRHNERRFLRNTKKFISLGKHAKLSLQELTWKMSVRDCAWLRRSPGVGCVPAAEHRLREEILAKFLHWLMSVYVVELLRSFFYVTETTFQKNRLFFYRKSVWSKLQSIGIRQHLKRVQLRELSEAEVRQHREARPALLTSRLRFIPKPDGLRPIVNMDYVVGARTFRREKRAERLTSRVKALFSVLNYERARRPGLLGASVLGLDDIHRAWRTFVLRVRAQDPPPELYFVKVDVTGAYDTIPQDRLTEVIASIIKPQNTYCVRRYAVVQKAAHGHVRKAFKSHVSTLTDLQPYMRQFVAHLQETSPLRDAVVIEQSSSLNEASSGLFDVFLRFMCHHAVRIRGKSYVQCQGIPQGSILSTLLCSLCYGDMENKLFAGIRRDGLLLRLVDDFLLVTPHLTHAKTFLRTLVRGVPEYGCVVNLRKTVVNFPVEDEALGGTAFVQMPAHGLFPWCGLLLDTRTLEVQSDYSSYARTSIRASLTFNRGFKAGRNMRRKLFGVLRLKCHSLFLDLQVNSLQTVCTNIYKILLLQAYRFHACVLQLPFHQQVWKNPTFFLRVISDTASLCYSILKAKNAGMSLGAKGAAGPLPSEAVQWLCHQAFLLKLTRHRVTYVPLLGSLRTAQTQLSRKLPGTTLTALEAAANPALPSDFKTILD

[3] = target: Telomerase reverse transcriptase (Homo sapiens) (UniProt O14746); test: Inhibition of telomerase in human H1299 cells up to 100 uM by TRAP assay; type: cell-based
Summary of the method: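 PCR-based telomeric repeat amplification protocol (TRAP). The telomerase source was total lysate of H1299 lung cancer cells, with protein measured against BSA standards. Controls were extract without inhibitor and RNase A-treated extract.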

[4] = Cytotoxicity against human H1299 cells at 1 uM after 48 hrs by MTT assay; type: functional; conditions: NCI-H1299, 48 h; summary of the method: as §1
[5] = Cytotoxicity against human H1299 cells at 100 uM after 48 hrs by MTT assay; type: functional; conditions: NCI-H1299, 48 h; summary of the method: as §1
[6] = target: Telomerase reverse transcriptase (Homo sapiens) (UniProt O14746); test: Inhibition of TERT in human H1299 cells assessed as residual transcriptional activity at 1 uM after 24 hrs by SEAP reporter gene assay; values are per cent of control
[7] = target: Telomerase reverse transcriptase (Homo sapiens) (UniProt O14746); test: Inhibition of TERT in human H1299 cells assessed as residual transcriptional activity at 10 uM after 24 hrs by SEAP reporter gene assay; values are per cent of control

| SMILES | residual activity [2] [%] | inhibition [3] | residual activity [6] [%] | residual activity [7] [%] | viability at 10 µM [1] [%] | viability at 1 µM [4] [%] | viability at 100 µM [5] [%] |
| --- | --- | --- | --- | --- | --- | --- | --- |
| O=C1c2ccccc2C(=O)c2c1ccc1nc(-c3ccc([N+](=O)[O-])cc3)[nH]c21 | 6 | inactive | 85 | 62 | 52 | 84 | 33 |
| CCC(C)c1nc2ccc3c(c2[nH]1)C(=O)c1ccccc1C3=O (stereo unspecified) | 11 | inactive | 67 | 58 | 83 | 77 | 43 |
| CCCCc1nc2ccc3c(c2[nH]1)C(=O)c1ccccc1C3=O | 36 | inactive | 91 | 84 | 70 | 85 | 20 |
| CC/C=C/c1nc2ccc3c(c2[nH]1)C(=O)c1ccccc1C3=O | 13 | inactive | 63 | 34 | 48 | 69 | 14 |
| O=C1c2ccccc2C(=O)c2c1ccc1nc(CCl)[nH]c21 | 5 | inactive | 94 | 81 | 79 | 80 | 26 |
| CC1(c2ccccc2)Nc2ccc3c(c2N1)C(=O)c1ccccc1C3=O (stereo unspecified) | 29 | inactive | 99 | 97 | 99 | 99 | 29 |

Now from value to molecule, other results behind:

| residual activity [2] [%] | inhibition [3] | residual activity [6] [%] | residual activity [7] [%] | SMILES | viability at 10 µM [1] [%] | viability at 1 µM [4] [%] | viability at 100 µM [5] [%] |
| --- | --- | --- | --- | --- | --- | --- | --- |
| 29 | inactive | 88 | 87 | CC(C)(C)c1nc2ccc3c(c2[nH]1)C(=O)c1ccccc1C3=O | 81 | 83 | 56 |
| 19 | inactive | 101 | 82 | Cc1nc2ccc3c(c2[nH]1)C(=O)c1ccccc1C3=O | 44 | 64 | 33 |
| 26 | inactive | 95 | 88 | Cc1nc2ccc3c(c2nc1C)C(=O)c1ccccc1C3=O | 69 | 78 | 25 |
| 31 | inactive | 97 | 100 | O=C1c2ccccc2C(=O)c2c1ccc1[nH]c(=S)[nH]c21 | 99 | 101 | 54 |
| 32 | inactive | 89 | 88 | CCCCCCCc1nc2ccc3c(c2[nH]1)C(=O)c1ccccc1C3=O | 69 | 85 | 40 |
| 41 | inactive | 77 | 76 | COc1ccc(OC)c(-c2nc3ccc4c(c3[nH]2)C(=O)c2ccccc2C4=O)c1 | 39 | 91 | 13 |
| 13 | inactive | 83 | 76 | CC(C)c1nc2ccc3c(c2[nH]1)C(=O)c1ccccc1C3=O | 73 | 95 | 34 |
